Reference: ChEMBL document CHEMBL1154876, “Synthesis and antimicrobial studies on novel sulfonamides containing 4-azidomethyl coumarin” (2010)
In brackets after ≈: the same amount, converted by molar mass.

Tests used:
Assay type in all cases: functional
[1] = tested on: Enterococcus faecalis; experiment: Antibacterial activity against Streptococcus faecalis MTCC 3382 after 18 hrs by broth microdilution method; details: MTCC 3382, 18 h
[2] = tested on: Klebsiella pneumoniae; experiment: Antibacterial activity against Klebsiella pneumoniae MTCC 3384 after 18 hrs by broth microdilution method; details: MTCC 3384, 18 h
[3] = tested on: Aspergillus fumigatus; experiment: Antifungal activity against Aspergillus fumigatus after 48 to 72 hrs by broth microdilution method
Outline: (§1)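 Test compounds were prepared as 10 mg/ml DMSO stocks and serially diluted twofold in Sabouraud's dextrose broth over 500, 250, 125, 62.5, 31.25, 16, 8, 4, 2 and 1, alongside fluconazole as reference. Plates were inoculated with 1–5 × 10⁴ cfu/ml and held at 25 °C for 48–72 h. The MIC was the lowest concentration showing no visible growth.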

[4] = tested on: Pseudomonas aeruginosa; experiment: Antibacterial activity against Pseudomonas aeruginosa MTCC 1034 after 18 hrs by broth microdilution method; details: MTCC 1034, 18 h
[5] = tested on: Mucor; experiment: Antifungal activity against Mucor fuscus after 48 to 72 hrs by broth micro dilution method; outline: as §1
[6] = tested on: Fusarium oxysporum; experiment: Antifungal activity against Fusarium oxysporum after 48 to 72 hrs by broth microdilution method; outline: as §1
[7] = tested on: Staphylococcus aureus; experiment: Antibacterial activity against Staphylococcus aureus MTCC 3160 after 18 hrs by broth microdilution method; details: MTCC 3160, 18 h
[8] = tested on: Bacillus subtilis; experiment: Antibacterial activity against Bacillus subtilis MTCC 297 after 18 hrs by broth microdilution method; details: MTCC 297, 18 h
[9] = tested on: Escherichia coli; experiment: Antibacterial activity against Escherichia coli MTCC 1089 after 18 hrs by broth microdilution method; details: MTCC 1089, 18 h
[10] = tested on: Aspergillus niger; experiment: Antifungal activity against Aspergillus niger after 48 to 72 hrs by broth microdilution method; outline: as §1
[11] = tested on: Candida albicans; experiment: Antifungal activity against Candida albicans after 48 to 72 hrs by broth microdilution method; outline: as §1
[12] = tested on: Penicillium chrysogenum; experiment: Antifungal activity against Penicillium chrysogenum after 48 to 72 hrs by broth microdilution method; outline: as §1

MIC [1]	MIC [2]	MIC [3]	MIC [4]	MIC [5]	MIC [6]	MIC [7]	MIC [8]	MIC [9]	MIC [10]	MIC [11]	MIC [12]	SMILES
1 µg/mL (≈ 2.41 µM)	16 µg/mL (≈ 38.5 µM)	8 µg/mL (≈ 19.3 µM)	4 µg/mL (≈ 9.63 µM)	8 µg/mL (≈ 19.3 µM)	1 µg/mL (≈ 2.41 µM)	1 µg/mL (≈ 2.41 µM)	62.5 µg/mL (≈ 150 µM)	> 500 µg/mL	8 µg/mL (≈ 19.3 µM)	250 µg/mL (≈ 602 µM)	4 µg/mL (≈ 9.63 µM)	Cc1cc2oc(=O)cc(CN=[N+]=[N-])c2cc1S(=O)(=O)Nc1ccccc1[N+](=O)[O-]
1 µg/mL (≈ 2.28 µM)	2 µg/mL (≈ 4.55 µM)	250 µg/mL (≈ 569 µM)	2 µg/mL (≈ 4.55 µM)	16 µg/mL (≈ 36.4 µM)	1 µg/mL (≈ 2.28 µM)	31.2 µg/mL (≈ 71.1 µM)	250 µg/mL (≈ 569 µM)	> 500 µg/mL	250 µg/mL (≈ 569 µM)	8 µg/mL (≈ 18.2 µM)	62.5 µg/mL (≈ 142 µM)	Cc1cc2oc(=O)cc(CN=[N+]=[N-])c2cc1S(=O)(=O)Nc1ccc(Cl)cc1Cl
1 µg/mL (≈ 2.23 µM)	1 µg/mL (≈ 2.23 µM)	> 500 µg/mL	1 µg/mL (≈ 2.23 µM)	250 µg/mL (≈ 556 µM)	1 µg/mL (≈ 2.23 µM)	16 µg/mL (≈ 35.6 µM)	> 500 µg/mL	> 500 µg/mL	> 500 µg/mL	125 µg/mL (≈ 278 µM)	16 µg/mL (≈ 35.6 µM)	Cc1cc2oc(=O)cc(CN=[N+]=[N-])c2cc1S(=O)(=O)Nc1ccc(Br)cc1
8 µg/mL (≈ 19.1 µM)	8 µg/mL (≈ 19.1 µM)	16 µg/mL (≈ 38.2 µM)	1 µg/mL (≈ 2.39 µM)	16 µg/mL (≈ 38.2 µM)	1 µg/mL (≈ 2.39 µM)	8 µg/mL (≈ 19.1 µM)	4 µg/mL (≈ 9.55 µM)	> 500 µg/mL	16 µg/mL (≈ 38.2 µM)	31.2 µg/mL (≈ 74.6 µM)	4 µg/mL (≈ 9.55 µM)	Cc1ccc(NS(=O)(=O)c2cc3c(CN=[N+]=[N-])cc(=O)oc3cc2C)cc1Cl
2 µg/mL (≈ 4.45 µM)	62.5 µg/mL (≈ 139 µM)	2 µg/mL (≈ 4.45 µM)	2 µg/mL (≈ 4.45 µM)	62.5 µg/mL (≈ 139 µM)	1 µg/mL (≈ 2.22 µM)	2 µg/mL (≈ 4.45 µM)	125 µg/mL (≈ 278 µM)	> 500 µg/mL	8 µg/mL (≈ 17.8 µM)	4 µg/mL (≈ 8.89 µM)	125 µg/mL (≈ 278 µM)	Cc1cc2oc(=O)cc(CN=[N+]=[N-])c2cc1S(=O)(=O)Nc1cc([N+](=O)[O-])ccc1Cl
16 µg/mL (≈ 45.5 µM)	125 µg/mL (≈ 356 µM)	4 µg/mL (≈ 11.4 µM)	125 µg/mL (≈ 356 µM)	1 µg/mL (≈ 2.84 µM)	1 µg/mL (≈ 2.84 µM)	16 µg/mL (≈ 45.5 µM)	16 µg/mL (≈ 45.5 µM)	125 µg/mL (≈ 356 µM)	4 µg/mL (≈ 11.4 µM)	8 µg/mL (≈ 22.8 µM)	1 µg/mL (≈ 2.84 µM)	Cc1cc2oc(=O)cc(CBr)c2cc1S(=O)(=O)Cl
8 µg/mL (≈ 19.8 µM)	4 µg/mL (≈ 9.88 µM)	16 µg/mL (≈ 39.5 µM)	1 µg/mL (≈ 2.47 µM)	> 500 µg/mL	1 µg/mL (≈ 2.47 µM)	1 µg/mL (≈ 2.47 µM)	16 µg/mL (≈ 39.5 µM)	> 500 µg/mL	31.2 µg/mL (≈ 77.2 µM)	> 500 µg/mL	2 µg/mL (≈ 4.94 µM)	Cc1cc2oc(=O)cc(CN=[N+]=[N-])c2cc1S(=O)(=O)Nc1cccc(Cl)c1
8 µg/mL (≈ 19.3 µM)	125 µg/mL (≈ 301 µM)	8 µg/mL (≈ 19.3 µM)	125 µg/mL (≈ 301 µM)	4 µg/mL (≈ 9.63 µM)	2 µg/mL (≈ 4.81 µM)	4 µg/mL (≈ 9.63 µM)	8 µg/mL (≈ 19.3 µM)	125 µg/mL (≈ 301 µM)	8 µg/mL (≈ 19.3 µM)	16 µg/mL (≈ 38.5 µM)	2 µg/mL (≈ 4.81 µM)	Cc1cc2oc(=O)cc(CN=[N+]=[N-])c2cc1S(=O)(=O)Nc1cccc([N+](=O)[O-])c1
4 µg/mL (≈ 9.63 µM)	2 µg/mL (≈ 4.81 µM)	250 µg/mL (≈ 602 µM)	1 µg/mL (≈ 2.41 µM)	8 µg/mL (≈ 19.3 µM)	1 µg/mL (≈ 2.41 µM)	2 µg/mL (≈ 4.81 µM)	125 µg/mL (≈ 301 µM)	250 µg/mL (≈ 602 µM)	62.5 µg/mL (≈ 150 µM)	62.5 µg/mL (≈ 150 µM)	62.5 µg/mL (≈ 150 µM)	Cc1cc2oc(=O)cc(CN=[N+]=[N-])c2cc1S(=O)(=O)Nc1ccc([N+](=O)[O-])cc1
4 µg/mL (≈ 9.88 µM)	1 µg/mL (≈ 2.47 µM)	125 µg/mL (≈ 309 µM)	1 µg/mL (≈ 2.47 µM)	16 µg/mL (≈ 39.5 µM)	1 µg/mL (≈ 2.47 µM)	8 µg/mL (≈ 19.8 µM)	16 µg/mL (≈ 39.5 µM)	> 500 µg/mL	31.2 µg/mL (≈ 77.2 µM)	8 µg/mL (≈ 19.8 µM)	16 µg/mL (≈ 39.5 µM)	Cc1cc2oc(=O)cc(CN=[N+]=[N-])c2cc1S(=O)(=O)Nc1ccc(Cl)cc1
16 µg/mL (≈ 36.4 µM)	1 µg/mL (≈ 2.28 µM)	31.2 µg/mL (≈ 71.1 µM)	8 µg/mL (≈ 18.2 µM)	31.2 µg/mL (≈ 71.1 µM)	1 µg/mL (≈ 2.28 µM)	4 µg/mL (≈ 9.11 µM)	2 µg/mL (≈ 4.55 µM)	> 500 µg/mL	16 µg/mL (≈ 36.4 µM)	16 µg/mL (≈ 36.4 µM)	2 µg/mL (≈ 4.55 µM)	Cc1cc2oc(=O)cc(CN=[N+]=[N-])c2cc1S(=O)(=O)Nc1ccc(Cl)c(Cl)c1
31.2 µg/mL (≈ 99.6 µM)	125 µg/mL (≈ 398 µM)	8 µg/mL (≈ 25.5 µM)	125 µg/mL (≈ 398 µM)	2 µg/mL (≈ 6.38 µM)	2 µg/mL (≈ 6.38 µM)	4 µg/mL (≈ 12.8 µM)	31.2 µg/mL (≈ 99.6 µM)	125 µg/mL (≈ 398 µM)	8 µg/mL (≈ 25.5 µM)	8 µg/mL (≈ 25.5 µM)	4 µg/mL (≈ 12.8 µM)	Cc1cc2oc(=O)cc(CN=[N+]=[N-])c2cc1S(=O)(=O)Cl
